# Most compounds without a hit are left out; they make up all but 2.8% or so of the library.
# SR-BI DiI-HDL act = enhances SR-BI lipid uptake from DiI-HDL | AID 504775 | 320,000 compounds, 0.096% hits | activation, % at 12.5 µM | CHO ldlA[mSR-BI] cells, DiI-HDL uptake fluorescence, 3 h; 100 = double the neutral-control signal;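 active = mean replicate activation of at least 60% and every replicate at or above 60%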;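 note: 0% = median plate neutral-control signal and 100% = twice that signal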
#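 Test system: SR-BI-overexpressing, LDLR-lacking CHO cells. Measured by: DiI fluorescence, bottom read. Medium: Ham's F12 with 0.5% BSA, HEPES 25 mM, pH 7.4. Timing: 3 h uptake period with compound, 37 °C.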
# CAL PDZ FP-1 = inhibitors of human CAL PDZ peptide binding. Q9HD26. purified CAL PDZ, TMR-peptide fluorescence polarization, 1 h. inhibition, % at 24.9 µM. 300,000 compounds, 0.92% hits. AID 602252;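 active = mean inhibition of at least 30% with at least half of replicates also reaching 30%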;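 note: 0% = DMSO neutral control and 100% = excess unlabeled competitor peptide PRC23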
# CAL PDZ FP-2 = blocks peptide binding to human CAL PDZ domain; Q9HD26; purified CAL PDZ, TMR-peptide fluorescence polarization, 1 h; inhibition, % at 20 µM; 330,000 compounds, 0.02% hits; AID 504414;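 active = highest replicate inhibition of at least 40%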;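 note: plate controls were DMSO neutral control wells for no effect and unlabeled competitor peptide control wells for full effect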
#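 Read-out basis: mP drop reported as inhibition | Assay system: Tagged CAL PDZ protein CerCALP, purified | Benchmarks: Unlabelled peptide for full inhibition, DMSO wells as neutral | Schedule: 1 h incubation at room temperature before polarization reading | Buffer or medium: Sodium phosphate/NaCl buffer pH 7.4 with TCEP, IgG, Thesit | Doses: Single point, 20 µM | Measured by: Fluorescence polarization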
# SR-BI HDL uptake = inhibitors of mouse SR-BI mediated HDL lipid uptake; inhibition, % at 12.5 µM; ldlA[mSR-BI] CHO cells, DiI-HDL uptake fluorescence, 3 h; 320,000 compounds, 0.96% hits; AID 488896;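 active = mean replicate inhibition of at least 70% and a set share of replicates each scoring 70 or more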;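 note: 0% = median of neutral control wells and 100% = median of positive control wells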
# dFosB act = mouse delta FosB homodimer activation; activation, % at 25 µM; 340,000 compounds, 0.99% hits; AID 493131; purified delta FosB, TAMRA-CDK5 oligo fluorescence polarization; percent of positive-control signal above neutral wells;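 active = mean activation above about 17%, with every replicate also reaching it, limit read from the data, passing the limit was not always enough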
# Target sequence (P13346 whole entry, looked up): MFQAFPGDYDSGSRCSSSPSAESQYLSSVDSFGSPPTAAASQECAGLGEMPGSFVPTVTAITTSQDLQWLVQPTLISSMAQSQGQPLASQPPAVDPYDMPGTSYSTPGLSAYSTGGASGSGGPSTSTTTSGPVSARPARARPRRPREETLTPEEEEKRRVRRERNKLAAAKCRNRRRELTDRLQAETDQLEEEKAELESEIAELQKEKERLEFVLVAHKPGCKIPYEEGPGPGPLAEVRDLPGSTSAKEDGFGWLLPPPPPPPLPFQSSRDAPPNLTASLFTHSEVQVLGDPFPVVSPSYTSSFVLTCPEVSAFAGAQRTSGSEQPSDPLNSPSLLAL
# Starred values were filed as active, the others as inactive; · = no result shown; + = active, no number.
SMILES,SR-BI DiI-HDL act,CAL PDZ FP-1,CAL PDZ FP-2,SR-BI HDL uptake,dFosB act
CC1CC(C)CN(S(=O)(=O)CC23CCC(CC2=O)C3(C)C)C1 (centres undefined),·,-4,-2,·,-2
O=C(CN1CCCCCC1)Nc1ccccc1OC(F)F,-2,-1,-1,2,-5
COc1ccc(C(=O)Nc2ccc(S(=O)(=O)Nc3nccc(C)n3)cc2)cc1OC,25,50*,0,-25,-2
O=C(NCc1ccccc1)NC(=O)c1ccc(Cl)cc1,20,-1,-3,-20,-7
O=C1C2C3C=CC(O3)C2C(=O)N1N=Cc1ccc2c(c1)OCO2 (centres undefined),5,0,1,-5,1
O=C(Cn1c(=O)oc2cc(S(=O)(=O)N3CCCC3)ccc21)N1CCN(c2ccccc2)CC1,-37,·,0,37,4
CC(C)CC(=O)Nc1ccc(S(=O)(=O)Nc2nccs2)cc1,65*,-4,-1,-65,5
CCOc1ccc(C2C(C(=O)/C=C/c3ccco3)=C(O)C(=O)N2CCN2CCOCC2)cc1OC (centres undefined),10,1,0,-10,-1
CC(C)(C)C(=O)NC1CC2CCCC(C1)N2C(=O)Nc1ccccc1 (centres undefined),5,-5,0,-5,-6
O=C(O)c1cccc(S(=O)(=O)NNc2ccccc2C(F)(F)F)c1,1,+,0,-1,-2
O=C(NCCCN1CCCC1=O)c1cc2nc(-c3ccco3)cc(C(F)(F)F)n2n1,-11,58*,0,11,-9
COc1ccc(C(=O)COC(=O)c2ccc3c(c2)NC(=O)CS3)c(OC)c1,-54,2,-4,54,-18
CCCc1c(OCCCOc2ccc(OCC(=O)O)cc2)ccc(C(C)=O)c1O,4,-6,0,-4,-9
CCOc1cc(-c2nc(C)c(C(C)=O)n2O)ccc1OCC(=O)Nc1ccccc1,·,38*,-1,·,-5
COc1ccnc(CSC(N)=Nc2cccc(C(F)(F)F)c2)c1,13,-3,-1,-13,-3
CCCCc1c(O)nc(SCC(=O)c2ccccc2)[nH]c1=O,71*,-2,0,-71,2
COc1ccc(N(CC(=O)NC2CCCC2)C(=O)Cn2nnc(-c3ccc(C)o3)n2)cc1,·,3,-3,·,-8
Cc1cc(C(=O)COC(=O)c2ccc(NC(=O)CC#N)cc2)c(C)n1C1CC1,-79,0,-3,79*,-6
O=C(COC(=O)c1cc([N+](=O)[O-])ccc1N1CCCC1)Nc1ccccc1OC(F)F,-67,4,-3,67,-3
COc1ccc(C(=O)NCc2nnc(SCC(=O)Nc3ccccc3F)o2)cc1,21,-1,-1,-21,0
O=C(N/N=C/c1c(O)ccc2ccccc12)c1ccc(Br)o1,-124,-4,-2,124*,30*
CNC(=S)N(CCc1c(C)[nH]c2ccccc12)Cc1cccnc1,-22,-2,-1,22,1
O=C1C(=O)N(Cc2cccnc2)C(c2cccc(Br)c2)/C1=C(/O)c1ccc2c(c1)OCO2 (centres undefined),17,-4,-3,-17,-3
O=C(Nc1ccc(-c2cn3c(n2)SCC3)cc1)c1ccc2c(c1)OCO2,-82,26,-1,82*,-7
Cc1cc(OCC(=O)N(Cc2ccco2)c2c(N)n(Cc3ccccc3)c(=O)[nH]c2=O)ccc1Cl,-1,74*,0,1,8
SMILES,SR-BI DiI-HDL act,CAL PDZ FP-1,CAL PDZ FP-2,SR-BI HDL uptake,dFosB act
CC1CCN(S(=O)(=O)c2ccc3c(c2)oc(=O)n3CC(=O)N2c3ccccc3CC2C)CC1 (centres undefined),-73,·,0,73*,11
CCOC(=O)C1=C(CC)Nc2ccccc2N/C1=N\S(=O)(=O)c1cccc(C(C)=O)c1,11,55*,0,-11,-7
O=[N+]([O-])c1ccc(Oc2cccnc2)c([N+](=O)[O-])c1,5,37*,-1,-5,6
CCC(C)(C(=O)NC1CCCCC1)N(C)C(=O)c1ccccn1 (centres undefined),7,53*,0,-7,1
Cc1ccc(/C(N)=N/OC(=O)N2c3ccccc3Sc3ccccc32)cc1,-25,81*,-3,25,-7
CCc1nn(C(C)C(=O)NCCN2CCN(c3cccc(C)c3C)CC2)c(=O)c2cc3occc3n12 (centres undefined),-80,-2,-1,80*,5
O=C(Cc1ccc(NC(=O)C2CCCN(C(=O)c3ccccc3)C2)cc1)Nc1ccc(C(=O)N2CCOCC2)cc1 (centres undefined),-2,0,-2,2,-6
CCN(CC)CCn1c2c(c(SCC(=O)Nc3ccc4c(c3)OCCO4)nc1=O)CCCC2,7,-1,-3,-7,-4
O=C(NCC(=O)N1CCN(Cc2ccccc2)CC1)c1ccc(Cl)cc1,-12,0,-2,12,-6
COc1ccc(OC)c2sc(N(CCN(C)C)C(=O)/C=C/c3cccs3)nc12,-6,-3,-1,6,40*
O=C(NCCN1CCN(C(=O)c2cccc(Br)c2)CC1)C(=O)NCc1ccccc1,-18,-2,0,18,-1
COc1ccc(NC(=S)Nc2ccc(S(N)(=O)=O)cc2)c(OC)c1,17,37*,-1,-17,-5
CC(/C=C/c1ccc2c(c1)OCO2)=N\NC(=O)COc1ccccc1C,-4,-1,-1,4,15
CC1(C)NC(=O)N(CC(=O)OCC(=O)c2ccc(Cl)s2)C1=O,3,7,-1,-3,1
N#CC1(c2ccc(NC(=O)c3ccccc3F)cc2)CCCC1,-23,0,-1,23,-11
CCCCCn1c(N)c(-c2nc3ccccc3s2)c2c([N+](=O)[O-])nn(C)c(=O)c21,-84,·,-3,84*,-2
COc1ccc2c(c1)OC[C@H]1[C@H]2N2C(=O)c3cc(OC)ccc3NC(=O)[C@@]2(C)[C@H]1c1ccccc1,-73,-3,-2,73*,7
C=CCCC(=O)Nc1ccc(Br)cn1,-89,-3,0,89*,4
Cc1ccccc1NC(=O)CCCn1nc(C)c2c(C)n(-c3ccccc3)nc2c1=O,-8,30*,-1,8,11
COc1ccccc1C(=O)Nc1cc(Cl)ccc1-n1cncn1,-29,-4,-1,29,-1
Cc1cc(Br)c(OCc2ccc(C(=O)N/N=C/c3ccc[nH]3)cc2)c(Br)c1,-91,12,1,91*,-3
O=C(Cn1ccc([N+](=O)[O-])n1)NCc1ccco1,34,-1,-2,-34,-3
CC(=O)c1cccc(NC(=O)c2cc(S(=O)(=O)N3CCOCC3)cs2)c1,-78,3,-3,78*,-4
